Compound activity deposited in PubChem BioAssay by several laboratories.
Rows were chosen to be rich in hits. Some 1.4% of all compounds tested hit in one or more screens of this group.
FXIIa inh 1536: blocks human coagulation factor XIIa protease activity; purified FXIIa, Boc-QGR-AMC fluorogenic substrate, 2 h; inhibition, % at 5 µM; hit rate 0.3% among 220,000; in the data active = inhibition above about 40%;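 note: 0% = enzyme with no compound and 100% = blank without enzyme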
Thrombin inh: inhibitors of human thrombin. inhibition, % at 5 µM. alpha-thrombin, Boc-VPR-AMC fluorogenic substrate cleavage. P00734. hit rate 0.26% among 220,000;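 active = inhibition at or above 40%; inactive = inhibition below 40%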;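 note: 0% = enzyme with no compound and 100% = wells without enzyme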
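Material: human alpha-thrombin enzyme / Medium: pH 7.5 Tris (50 mM) with NaCl 150 mM, Tween 20 0.05% / Compound: single-point dosing at 5 µM, 0.2% DMSO / Incubation: enzyme reaction carried out at room temperature / Detection: AMC fluorescence, 355/460 nm / Read-out basis: percent inhibition scaled between no-compound controls and no-enzyme blanks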
KLK5 inh: kallikrein 5 (human) inhibition; recombinant hK5, fluorogenic AMC substrate cleavage; hit rate 0.59% among 210,000; inhibition, % at 5 µM; Q9Y337;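 active = inhibition of 40% or more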;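 note: 0% = enzyme controls without compound and 100% = no-enzyme blanks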
Target sequence (Q9Y337 67-293 limits assumed): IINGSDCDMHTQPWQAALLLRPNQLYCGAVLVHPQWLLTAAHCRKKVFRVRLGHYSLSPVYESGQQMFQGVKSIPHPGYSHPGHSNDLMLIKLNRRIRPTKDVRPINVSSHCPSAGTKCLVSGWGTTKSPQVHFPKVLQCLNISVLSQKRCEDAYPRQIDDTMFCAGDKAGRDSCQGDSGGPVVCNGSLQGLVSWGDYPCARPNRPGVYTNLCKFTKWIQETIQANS
m-calpain inh: calpain II (pig) inhibition; purified calpain II, fluorogenic peptide substrate, 30 min; inhibition, % at 16 µM; hit rate 0.37% among 220,000; AID 1236;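 active = inhibition above about 50%, limit read from the data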
FXIa inh 1536: blocks human coagulation factor XIa protease activity. inhibition, % at 5 µM. P03951. hit rate 0.14% among 220,000. purified FXIa, Boc-Glu-Ala-Arg-AMC fluorogenic substrate;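 active = inhibition of at least 40%; inactive = inhibition below 40%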;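 note: fluorescence of freed AMC excited at 355 nm; 0% = enzyme without compound and 100% = no enzyme blank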
* = called active by the depositor; i = inactive; . = no result shown.

SMILES	FXIIa inh 1536	Thrombin inh	KLK5 inh	m-calpain inh	FXIa inh 1536
Cc1ccccc1C(=O)NNC(=O)c1ccoc1C	-0.4	16.2	63.2*	11.5	2.4
NC(=S)N/N=C/c1coc2c(ccc3ccccc32)c1=O	12.3	-2.8	0.3	73.0*	8.9
CCN(CC)C(=O)c1sc(NC(=O)Cc2ccccc2)c(C#N)c1C	18.3	23.4	40.8*	29.7	15.0
Cc1ccc(CC(=O)Nc2cc([N+](=O)[O-])ccc2F)cc1	6.2	-9.5	-3.3	-13.7	-4.2
CC(=O)n1nc(-c2ccccc2)nc1NCc1ccc(N(C)C)cc1	-7.0	61.1*	-23.9	19.1	-6.0
O=C(Oc1ccc2c(c1)OCO2)C12CC3CC(CC(C3)C1)C2	-5.4	8.7	-6.3	66.2*	-2.2
O=C(Nc1ccccc1)N1CCCC(c2nc(-c3cccs3)no2)C1 (configuration not stated)	0.3	0.7	3.4	30.4	-2.0
Cc1ccc(N2C(=O)CC2(C#N)c2ccc(OCc3ccccc3)cc2)cc1 (configuration not stated)	-2.1	-2.9	6.4	24.0	-6.2
Cc1ccc(C(=O)NC(NC(=S)Nc2ccc(S(N)(=O)=O)cc2)C(Cl)(Cl)Cl)cc1 (configuration not stated)	1.8	30.3	43.7*	-3.0	-4.1
O=S(=O)(Nc1ccccc1)c1ccc(-c2csnn2)cc1	43.4*	18.5	25.8	16.8	26.3
O=C(O)Cc1c(-c2ccccc2Cl)c2cc(Br)ccc2[nH]c1=O	5.7	-4.4	0.4	-6.5	2.8
Cc1cc(C)n2nc(SCc3nnc(SCc4ccccc4Cl)s3)nc2n1	0.2	19.0	-24.7	50.1*	-5.1
Cc1ccc(-c2ncns2)cc1	8.3	1.8	0.0	-22.8	3.5
Cc1ccc(C(=O)Nc2cccnc2Oc2ccc(Cl)cc2)cc1	1.7	-4.6	-1.7	20.7	1.0
OCCC1CN(Cc2cc3c(cc2Cl)OCO3)CCN1Cc1ccccc1 (configuration not stated)	10.2	1.9	.	0.1	0.8
CC(C)(C)C(=O)C(CO)(Oc1ccc(Cl)cc1)n1cncn1 (configuration not stated)	12.9	2.4	14.9	5.7	0.3
COc1cc(Br)cc(CNc2ccc(F)c([N+](=O)[O-])c2)c1O	2.8	3.1	-6.4	91.4*	-4.4
CC(NC(=O)c1ccnn1C)C1CCCO1 (configuration not stated)	2.3	-12.4	-4.5	-21.0	0.2
CSc1ccccc1Sc1cc(C(=O)O)c2ccccc2n1	22.0	-4.3	1.8	-16.9	18.8
CC1CCC2(CC1)SCC(=O)N2c1ccccc1 (configuration not stated)	24.0	20.1	90.6*	31.6	21.2
CCc1nnc(NC(=O)CCC(=O)N2CCCC2)s1	28.0	42.2*	54.2*	14.5	-8.1
CCOC(=O)C1CCCN(S(=O)(=O)c2cccs2)C1 (configuration not stated)	-0.6	-3.5	-9.1	56.8*	-1.2
CCOC(=O)C(C)n1cnc2sc3c(c2c1=O)CCC3 (configuration not stated)	13.5	18.7	40.5*	11.9	5.6
COc1cccc(NC(=O)COc2ccc(S(=O)(=O)NC(C)C)cc2)c1	20.7	30.7	50.5*	29.9	15.8
COc1ccc(OC)c(C2CC(c3c(-c4ccccc4)c4cc(Cl)ccc4[nH]c3=O)=NN2S(C)(=O)=O)c1 (configuration not stated)	8.5	3.3	42.1*	-18.4	0.2
SMILES	FXIIa inh 1536	Thrombin inh	KLK5 inh	m-calpain inh	FXIa inh 1536
Cc1cc(C)c(S(=O)(=O)N2CCN(c3ccc([N+](=O)[O-])c(NCC4CCCO4)c3)CC2)c(C)c1 (configuration not stated)	18.1	22.9	40.7*	15.8	3.5
Cc1cc(C(=O)Cn2ncc(Cl)c(Cl)c2=O)c(C)n1CC(F)(F)F	30.8	24.4	71.7*	-7.5	17.6
CCOC(=O)c1ccc(NC(=O)Nc2ccccn2)cc1	12.1	-0.6	.	22.2	1.4
CC(C)c1cc(C(=O)Nc2cccc(Cl)c2)no1	15.4	1.8	-19.8	28.9	1.7
O=C(CSc1nc(-c2ccc(F)cc2)nc2c1Cc1ccccc1O2)Nc1cccc(C(=O)O)c1	5.6	-4.6	-7.7	59.0*	2.4
NNC(=O)CCc1nc2ccccc2[nH]1	9.0	0.3	9.1	9.1	5.7
COC(=O)c1ccc(Oc2c(C)oc3c(CN4CCN(C)CC4)c(O)ccc3c2=O)cc1	-34.5	-17.0	-214.4	.	-15.3
COc1cccc(-c2nc(CS(=O)CC(=O)NCc3ccccc3Cl)c(C)o2)c1 (configuration not stated)	5.3	-6.6	-8.4	-9.4	-3.0
CSc1ccc(C(=O)/C=C/c2ccc(N)cc2)cc1	5.9	22.0	69.3*	30.0	16.8
CCOC(=O)N1CCC(N2CCCC(CO)(Cc3cccc(OC)c3)C2)CC1 (configuration not stated)	2.4	-14.8	-1.2	-35.3	-4.3
O=[N+]([O-])c1cc(Cl)ccc1-c1nc(-c2ccccc2)no1	40.0	33.6	75.1*	17.4	12.2
O=C1CCC(C(=O)Nc2ccccc2N2CCOCC2)=NN1	1.6	-4.8	1.1	-4.8	-0.8
CN(C)S(=O)(=O)c1cccc(C(=O)OCC(=O)N2c3ccccc3NC(=O)C2(C)C)c1	12.8	-0.6	-17.6	5.6	0.5
COc1ccc(NCc2nnc(SCC(=O)Nc3nc(-c4ccccc4)cs3)n2-c2ccccc2)cc1	3.2	0.3	-5.2	-36.3	10.3
O=[N+]([O-])c1ccc(Nc2ccccc2)nc1	14.8	2.5	-1.3	9.8	10.7
CCOC(=O)C(C(=O)NCc1ccc(C)cc1)c1ncc(C(F)(F)F)cc1Cl (configuration not stated)	21.9	3.9	2.5	8.8	-18.1
O=C(CCC(=O)N1CCOCC1)Nc1nnc(C2CCCCC2)s1	16.7	2.3	-1.2	18.5	5.8
COc1cc(NC(=O)c2ccco2)c(OC)cc1NC(=O)Nc1cccc(Cl)c1	7.0	18.3	46.2*	i	4.6
O=C1c2cccc3cccc(c23)C(=O)N1CCN1CCN(C(=S)Nc2ccccc2)CC1	13.6	2.6	0.3	-7.3	10.0
CCN1CCCC1CNC1=NCCCCC1 (configuration not stated)	15.3	4.4	-17.0	-12.1	2.3
CN(C)CCCNc1ncnc2c1cnn2-c1ccccc1	7.3	-8.3	-11.8	3.6	-1.9
CC(C)(C)C(=O)Nc1ccc(F)cc1[N+](=O)[O-]	13.1	1.6	2.8	-17.6	6.0
NC(=S)N/N=C/c1coc2cc(Br)ccc2c1=O	1.6	-2.4	-1.5	9.6	-6.3
Cc1cc2c(C)nc(N/N=C/c3ccc([N+](=O)[O-])cc3)nc2o1	8.7	12.0	49.5*	7.6	12.7
O=C(/C=C/c1ccco1)Nc1cccc(S(=O)(=O)N2CCOCC2)c1	0.5	-10.4	-5.5	14.5	-4.6
CC(=O)C1=C(C)NC(C)=C(C(C)=O)C1c1cccs1	1.6	14.1	79.3*	-33.7	26.7
COc1ccccc1NC(=O)C1=C(C)Nc2ncnn2C1c1cccs1 (configuration not stated)	8.9	4.5	2.8	21.5	6.9
CCn1cc(C(=O)NCc2ccc3c(c2)OCO3)c(=O)c2cc(S(=O)(=O)N(C)C)ccc21	11.9	55.5*	-10.1	-2.1	5.1
O=C(COC(=O)c1ccc(O)cc1)NCCCc1ccccc1	42.7*	91.4*	22.8	24.9	27.8
